Measurements from the EternaBench riboswitch data.

Test system: MS2 coat protein
Experiment: apparent Kd, MS2 coat protein; higher = weaker binding; RNA-MaP array; FMN 200 µM where present
Method in brief: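 Stalled E. coli RNA polymerase transcribed each design on Illumina sequencing-chip clusters. The clusters were titrated with SNAP-549-labelled MS2 coat protein, starting at 0.7 or 1.5 nM and doubling up to 3 µM, first without ligand and then with constant ligand, in 100 mM Tris-HCl pH 7.5, 80 mM KCl, 4 mM MgCl2, BSA, DTT, yeast tRNA and Tween-20. Green signal was normalised to red-channel RNA signal and to the control-cluster median Fmax. The apparent Kd is the median of filtered binding-curve fits made for each cluster.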

[1] = designed as: OFF switch for flavin mononucleotide, no ligand
[2] = ligand present: flavin mononucleotide, designed as: OFF switch for flavin mononucleotide
[3] = designed as: ON switch for flavin mononucleotide, no ligand
[4] = ligand present: flavin mononucleotide, designed as: ON switch for flavin mononucleotide

Row | Sequence | apparent Kd [1] [nM] | apparent Kd [2] [nM] | apparent Kd [3] [nM] | apparent Kd [4] [nM]
1 | CAGCAAAAGUAGAAGGCAGUACUGAUUCAGUACUGAGGAUAUACAUGAGGAUCACCCAUGUAAUAUAGCUGAAUAAUAUAUUAU | 6.17 | 7.56 |  | 
2 | GGAUAUGACAGAGGAUAUACGUGCUAGAGAUACUAGCAAAAUUUCCUCACAUGAGGAUCACCCAUGUAGAAGGCUGUCCUAUCG | 16.3 | 275 |  | 
3 | AAUAUAAAGAGCUGGUAACUCAAAACAUGAGGAUCACCCAUGUAGGAUAUCAGCACGAUAAGUGCUGAGAAGGACAUCCAGCUC | 16.5 | 17.2 |  | 
4 | AAUUUAAAGGGAGGAUAUACAUGAGGAUCACCCAUGUAAUCAUAUGAUAUUUUUUUUGUAUGAGUGUAGAAGGCCCAAAUAAAA | 7.72 | 9.3 |  | 
5 | UUUGCAUUCCGAGGAUAUUCAUAUAAUGACUACACAUGAGGAUCACCCAUGUGGCGAUAGCCUAGGGAGAAGGCGGUUUGCUUU |  |  | 20.3 | 17.8
6 | CAGGAUAGAGGAUAUACAUAGAUACAGAUUCGUGUGAUCCUACAUGAGGAUCACCCAUGUAGAAGGCUAUCCUG | 213 | 15.9 |  | 
7 | AUAAUUUUAUAAUUCUAUUUAUUCAGAAGGCAUAACAUGAGGAUCACCCAUGUAAAUUAAUGUUAUGAGGAUAUGAUUUGGUUA | 18.6 | 130 |  | 
8 | GUAUAUAGUGUGAGGAUAUGCUGGUCCUUGGAUCAGCAGAAGGCACAUGAGGAUCACCCAUGUAGUUUAUUUUG | 18.4 | 65.7 |  | 
9 | UGUUCGUCAGGAUAUUCUACUUAUUACAUGAGGAUCACCCAUGUGUAUGUACAAGGGUGUGAAGAAGGGACUUUUU | 719 | 260 |  | 
10 | UAUAUAUAGGCAGGAUAUACAUGAAUAUAUAUAAUAUAGUAUGAUGUAACAUGAGGAUCACCCAUGUAGAAGGGCCAAUAUAUA | 36.2 | 83.9 |  | 
11 | UGUUAAUAUCGAGGAUAUGUCUAGACACAUGAGGAUCACCCAUGUAUGUGUAUAGAAGGCGAUAUUAACAGCAUGUUACAUGCU |  |  | 39.9 | 17.5
12 | GCUGGGUCAGGAUAUACGAGAUCGAAAGAUCGAAGAUCCGUACAUGAGGAUCACCCAUGUAGAAGGGACUGGGC | 21.4 | 44.7 |  | 
13 | AGAUAACACCAGAAGGACAUGAGGAUCACCCAUGUAGGAUAUGGGCAUCACUCGAGAAAGAAAAGACCAUAUGGACACAUGGUC |  |  | 160 | 13.2
14 | AUAGAAGACUAGAAGGACCUAGUUGUAUAUUGUCGAGGUAUAUAGUUAGGUAGGAUAUGGGACAUGAGGAUCACCCAUGUCUUG |  |  | 8.51 | 7.75
15 | UUAUUAUGUGUAGGAUAUGCAUAUUAUGAUUAUGCAGAAGGACAUGAGGAUCACCCAUGUAUAUUAUUAUUAUAUAUUAUAUAU | 13.3 | 21.1 |  | 
16 | UCGCCAGGUACAGGAUAUGUGGAUCAGUCAAGUAACUUGCUGAACAUGAGGAUCACCCAUGUAUCACAGAAGGGUGCCUCAAAA |  |  | 199 | 10.8
17 | AAACAUGUCCGAGGAUAUCUGGAAACACUUUCAAGAGAAGGCGGACAUGAGGAUCACCCAUGUCUCUCCUCAUCAAAUCCAAGU | 6.53 | 30.2 |  | 
18 | AUUUUAAAGGGAGGAUAUACAUGAGGAUCACCCAUGUAAACGUGAGGAUCACCCAUGUAAACAAUGUAGAAGGCCUAAAUCUAU | 86.1 | 73.6 |  | 
19 | AAGGAUAGAGGAUAUACAUAGAUACAGAUUCAUGUAGACCUACAUGAGGAUCACCCAUGUAGAAGGCUAUCCUA | 19.2 | 113 |  | 
20 | GGAUGACAAAGUCAUCCAUAACGAACAUGAGGAUCACCCAUGUAGGAUAUGCUUCUCAAAGAGAAGCAGAAGGACAUGUGCCUU | 36.7 | 258 |  | 
21 | GGUGCCAUGUAGAAGGCAGAUCUGAUUCAGAUCUGAGGAUAUACAUGAGGAUCACCCAUGUGAAGGCACCGCACGAGAGUGCAA | 8.21 | 24 |  | 
22 | CUUUUGUGAGGAUAUCAGUAGUAAAAGAAUAAAAUUACUACUGAGAAGGCACAUGAGGAUCACCCAUGUUCCUC | 42.5 | 239 |  | 
23 | GUGUAGAGAGGAUAUACAUGAGGAUCACCCAUGUGAAUAAGAUAGAAUAAGAUAAAGUGUAGAAGGUUUAGUGU | 43 | 34.2 |  | 
24 | GCGUACAUAUCAGGAUAUCAUAUUAUUGUUUAACUCAGUGUAUACAUGAGGAUCACCCAUGUUCUUGAGAAGGGAUAUGUACGC | 8.15 | 8.79 |  | 
25 | UAUGUAUUCGUAGGAUAUCCGUUAAAACCAUGUGGAGAAGGACGAACAUGAGGAUCACCCAUGUAUCAUGGUGUAGACAAUUUU | 55.5 | 321 |  | 
26 | GAGAUGUGAGGAUAUCUAGACCGCGAAAGAGCCGCGGUCCGAGAGAAGGCACAUGAGGAUCACCCAUGUGAUGA | 46.9 | 119 |  | 
27 | AUUUAUGGCCAGAAGGACAUGAGGAUCACCCAUGUAGGAUAUGGACGAUUUUGCCCGGCGGUUCGUUUAGGAAGCACCGGUGGU |  |  | 11.5 | 7.11
28 | GCUAGUCAUGUCAGGAUAUGCUGAACCUUGGUUCAGCAGAAGGGACAUGAGGAUCACCCAUGUGCCUAACUAGC | 42.1 | 402 |  | 

Row | Sequence | apparent Kd [1] [nM] | apparent Kd [2] [nM] | apparent Kd [3] [nM] | apparent Kd [4] [nM]
29 | ACAUGAGGAUCACCCAUGUAUUACAUGGUUAAGUUUAUUAACAGAAGGCGAAAUUACCACUUGAUCGAGGAUAUGUAUUCAAUU | 45 | 40.3 |  | 
30 | UUCAGCUCGUGAGGAUAUACAUGUGCUGGAAACAGCAUUAAAUUUUUCACAUGAGGAUCACCCAUGUAGAAGGCACGAGCUGAG | 16.6 | 39.8 |  | 
31 | UUUACAUGAGGAUCACCCAUGUCUUGCAAGAUGAGUUCUGGUGAGGAUAUACAUGGUAAAGAACUGUAGAAGGCACUGGGUACA |  |  | 432 | 430
32 | UUGGACGUCGUAGGAUAUGUAGGAUAUUCCUACAUGAGGAUCACCCAUGUUGACAUGGAAGAAGGACAGAAAGACGAUGUCCAU |  |  | 333 | 6.63
33 | CUUCGACAUGAGGAUCACCCAUGUCAGGAUAUUGUGUAUCGGGUGUUGGACGGAUAGGCAAGAAGGGAUGUGUG | 34.7 | 30.1 |  | 
34 | GACAUGGGCUAGAAGGCCUAUCUAUUUAAGUACGAUUUAGAACAGCAUAGGAGGAUAUGGCUAACAUGAGGAUCACCCAUGUUC |  |  | 170 | 39.2
35 | GGCGGUUUGGCAGGAUAUCGGAAACAGACCAAACGAGAAGGGCCUACAUGGCAAUGCGAAAGCAGACAUGAGGAUCACCCAUGU |  |  | 84.9 | 72.2
36 | UUGCGGUAGGAGAAGGACAGAGGCUUAAUUACAUACAUGAGGAUCACCCAUGUAGGAUAUCCUACCUAACGCGGACUCCUCCUG | 6.82 | 7.25 |  | 
37 | AUCAGCUCGUCAGGAUAUACGUCACUGCUUCGGCAGUGUAUUAAGAUCACAUGAGGAUCACCCAUGUAGAAGGGACGAGCUGAU | 21.7 | 226 |  | 
38 | UAUUUAAGAGGAUAUACAUGAGGAUCACCCAUGUAUAUUAAUAUACAUGAUUUUUUAUGUAGAAGGCUUGGGUA | 25.5 | 58.4 |  | 
39 | UGGUACUAGGGAGGAUAUGGGAAGUUACAUGAGGAUCACCCAUGUUUAAGAAUGCCGAGAGGCAACUAGAAGGCCCUAGUACCU |  |  | 31.6 | 6.24
40 | GGGAAGUGAGGAUAUGCUGCUCGUCACUUGCGUGAUGAGUAGCAGAAGGUACAUGAGGAUCACCCAUGUAAAGA | 29.5 | 20.7 |  | 
41 | CCUCGACAUGAGGAUCACCCAUGUCAGGAUAUUGUGUUUUGGGUUUUUUACCUUUUGGCAAGAAGGGAUGUGUG | 15.5 | 19.1 |  | 
42 | UGUUGUAUUACAGGAUAUCUAUUAUUGUUAUUUAGAGAAGGGUAUUCACAUGAGGAUCACCCAUGUAUAUACGAGGAAGUUGUG |  |  | 54.7 | 55.3
43 | GGUGUGGCAUGAGGAUAUGGUCAGCUUUGCUGACCAGAAGGCAUGUCAAUAGACAUGAGGAUCACCCAUGUAGUUAACACACCA |  |  | 557 | 42.4
44 | GUAAGUACGAGAGGAUAUUGACAUGAGGAUCACCCAUGUAUUUGGGAGUGUUCACUGAAUUCUUACGAGAAGGCUCGUACAUAC | 218 | 242 |  | 
45 | GGGCCGAAAGGCCCGCGGGCCCGGCAGGAUAUACAUGAGGAUCACCCAUGUCCGGCGAAAGCCGGGUAGAAGGGCCGGGCCCGC | 4.98 | 5.29 |  | 
46 | ACAUGAGGAUCACCCAUGUAGAAUGGAGAAGGUAGAUACUUGUGACUCACCCAUGUACAUAGGACUAAGGAUAUUCUAAUAAUU |  |  | 94.4 | 54.2
47 | AUGGUUCUCGUAGGAUAUGUAGGAUAUGCCUACAUGAGGAUCACCCAUGUUCGCAUGGCAGAAGGACAGAAGGACGAUCACCAA |  |  | 365 | 19.2
48 | GUAGCUAUCGGAGGAUAUUCAUACCGGAAACGGACAUGAGGAUCACCCAUGUGGCGAAAGCCUUGGGAGAAGGCUGAUAGCUAC |  |  | 257 | 7.37
49 | GAGCUCAAGCAGAAGGCCAUAUGUCAAUCGACAUGAGGAUCACCCAUGUAUGAGCUCGGCGUCGUGGAGGAUAUGCAGGCUCUA |  |  | 351 | 17.6
50 | AAUUAACUCACAGGAUAUAGCAGAGGUCGCGCGAACUUACAGGCGACGAGGCUAGAAGGGUGACCACAUGAGGAUCACCCAUGU |  |  | 770 | 72.4
51 | CGAAGUCCGUAGAAGGGUGACAUGAGGAUCACCCAUGUGCGAGCCGAGGGAGUCAGCGGCUCGCCACAGGAUAUACGGAUCACG |  |  | 17.1 | 61.8
52 | AGUCGGAGCAGAGGAUAUAUACAUGAGGAUCACCCAUGUAAAUGAAUAAGCUGGAAACAGCAAGUAUAGAAGGCUGCUCCGACA | 14.5 | 16.2 |  | 
53 | AGUACUACAGGAUAUACAUGGGUGAUCCUCAUGUCCCUUCUACAUGAGGAUCACCCAUGUAGAAGGGUAGUACA | 15.1 | 11.3 |  | 
54 | UAUAUAUAGUAAGGAUAUGUAUAUAUUCUAUAAACAGAAGGUACUGACAUGAGGAUCACCCAUGUUUUAGUGUGGGCAUGUAGA | 33.9 | 30.5 |  | 
55 | GGAUCGAUGUAGAAGGCUGUCCUAAAAUAGGACAGAGGAUAUACAUGAGGAUCACCCAUGUACUCCUUUAAAACGAUCCAAAUA | 5.44 | 7.59 |  | 
